Results published in ChEMBL document CHEMBL1828605, “Synthesis, antiviral activity, cytotoxicity and cellular pharmacology of l-3'-azido-2',3'-dideoxypurine nucleosides” (Eur J Med Chem, 2011).
pEC50, pIC50, pKd: −log10 of the molar value.

Assays:
[1] = target: Human immunodeficiency virus type 1 reverse transcriptase (Human immunodeficiency virus 1, UniProt Q72547); test: Binding affinity to HIV1 reverse transcriptase assessed as L-3'-azido-NTP incorporation in nascent DNA
[2] = test system: Human immunodeficiency virus 1; test: Antiviral activity against HIV1 LAV1 infected in phytohemagglutininin-stimulated human PBMC assessed as RT level after 6 days by microdilution plate assay; assay type: functional, organism-based
Hepatitis B virus = test: Antiviral activity against Hepatitis B virus infected in human HepAD38 assessed as reduction of viral DNA level on day 7 by quantitative-PCR assay analysis; assay type: functional, organism-based
PBMC [3] = test: Cytotoxicity against phytohemagglutininin-stimulated human PBMC after 6 days by trypan blue exclusion assay; assay type: cell-based; settings: 144 h
CCRF-CEM = test: Cytotoxicity against human CEM cells after 6 days by trypan blue exclusion assay; assay type: cell-based; settings: 144 h
Vero = test: Cytotoxicity against african green monkey Vero cells after 3 days by hemocytometry; assay type: cell-based; settings: Chlorocebus sabaeus, 72 h
[4] = Cytotoxicity against human HepAD38 cells; assay type: cell-based
[5] = target: Human immunodeficiency virus type 1 reverse transcriptase (Human immunodeficiency virus 1) (UniProt Q72547); test: Ratio Kpol to Kd for wild type HIV 1 reverse transcriptase
In short: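 Pre-steady-state single-turnover incorporation by purified WT HIV-1 RT (200 nM, final), pre-incubated with 20 nM T/P substrate, then mixed with nucleotide at varying concentrations plus metal ions. Reaction at 37 °C in 50 mM Tris-HCl pH 7.5, 50 mM KCl, 10 mM MgCl₂. Aliquots quenched in gel loading buffer at 1-60 min. 20mer→21mer conversion quantified on gel. k_obs from burst fit, k_pol and K_d from hyperbolic fit, efficiency taken as k_pol/K_d.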

[6] = target: Human immunodeficiency virus type 1 reverse transcriptase (Human immunodeficiency virus 1) (UniProt Q72547); test: Selectivity ratio of Kpol to Kd for dATP to Kpol to Kd for compound at HIV1 reverse transcriptase
PBMC [7] = test: Drug metabolism in human phytohemagglutininin-stimulated human PBMC assessed as 30-azido-20,30-dideoxy-b-L-adenosine level per 10^6 cells at 50 uM after 4 hrs by LC-MS/MS analysis; assay type: ADME, cell-based
In short: (§1)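 PHA-activated human PBM cells incubated with nucleoside at 50 μM for 4 h at 37 °C, then PBS-washed. Intracellular nucleoside and nucleotide metabolites were extracted with 60% ice-cold methanol, dried, redissolved in HPLC mobile phase, and quantified by LC-MS/MS.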

PBMC [8] = test: Drug metabolism in human phytohemagglutininin-stimulated human PBMC assessed as 30-azido-20,30-dideoxy-b-L-adenosine monophosphate level per 10^6 cells at 50 uM after 4 hrs by LC-MS/MS analysis; assay type: ADME, cell-based; in short: as §1
PBMC [9] = test: Drug metabolism in human phytohemagglutininin-stimulated human PBMC assessed as 30-azido-20,30-dideoxy-b-L-adenosine diphosphate level per 10^6 cells at 50 uM after 4 hrs by LC-MS/MS analysis; assay type: ADME, cell-based; in short: as §1
PBMC [10] = test: Drug metabolism in human phytohemagglutininin-stimulated human PBMC assessed as 30-azido-20,30-dideoxy-b-L-adenosine triphosphate level per 10^6 cells at 50 uM after 4 hrs by LC-MS/MS analysis; assay type: ADME, cell-based; in short: as §1
PBMC [11] = test: Drug metabolism in human phytohemagglutininin-stimulated human PBMC assessed as compound level per 10^6 cells at 50 uM after 4 hrs by LC-MS/MS analysis; assay type: ADME, cell-based
PBMC [12] = test: Drug metabolism in human phytohemagglutininin-stimulated human PBMC assessed as 9-(3-azido-2,3-dideoxy-b-L-ribofuranosyl)-2-amino-6-chloropurine level per 10^6 cells at 50 uM after 4 hrs by LC-MS/MS analysis; assay type: ADME, cell-based; in short: as §1
PBMC [13] = test: Drug metabolism in human phytohemagglutininin-stimulated human PBMC assessed as 9-(3-azido-2,3-dideoxy-b-L-ribofuranosyl)-2-amino-6-chloropurine monophosphate level per 10^6 cells at 50 uM after 4 hrs by LC-MS/MS analysis; assay type: ADME, cell-based; in short: as §1
PBMC [14] = test: Drug metabolism in human phytohemagglutininin-stimulated human PBMC assessed as 9-(3-azido-2,3-dideoxy-b-L-ribofuranosyl)-2-amino-6-chloropurine diphosphate level per 10^6 cells at 50 uM after 4 hrs by LC-MS/MS analysis; assay type: ADME, cell-based; in short: as §1
PBMC [15] = test: Drug metabolism in human phytohemagglutininin-stimulated human PBMC assessed as 9-(3-azido-2,3-dideoxy-b-L-ribofuranosyl)-2-amino-6-chloropurine triphosphate level per 10^6 cells at 50 uM after 4 hrs by LC-MS/MS analysis; assay type: ADME, cell-based; in short: as §1
[16] = target: Human immunodeficiency virus type 1 reverse transcriptase (Human immunodeficiency virus 1) (UniProt Q72547); test: Selectivity ratio of Kpol to Kd for dCTP to Kpol to Kd for compound at HIV1 reverse transcriptase
[17] = Human immunodeficiency virus 1, LAV1, 144 h
[18] = Hepatitis B virus, HePAD38, 168 h

Structure (SMILES): Cc1cn([C@H]2C[C@H](N=[N+]=[N-])[C@@H](CO[P@](=O)(O)O[P@](=O)(O)OP(=O)(O)O)O2)c(=O)[nH]c1=O (single isomer, unassigned) [ZIDOVUDINE TRIPHOSPHATE]
- pKd [1]: 4.26

Structure (SMILES): CCOC(=O)[C@H](C)NP(=O)(OC[C@@H]1O[C@H](n2cnc3c(Cl)ncnc32)C[C@H]1N=[N+]=[N-])Oc1ccccc1 (stereo not given in full)
- pEC50 [2, 17]: 4.78
- EC90 [2, 17]: 83.1 µM
- pEC50 (Hepatitis B virus; [18]): < 4.00
- pIC50 (PBMC [3]): 4.16
- pIC50 (CCRF-CEM): 5.24
- pIC50 (Vero): < 4.00
- Activity [4]: Non-toxic

Structure (SMILES): [N-]=[N+]=N[C@@H]1C[C@@H](n2cnc3c(N)ncnc32)O[C@H]1COP(=O)(O)OP(=O)(O)OP(=O)(O)O
- pKd [1]: 4.82
- Ratio [5]: 0.023 µM⁻¹ min⁻¹
- Selectivity ratio [6]: 19800

Structure (SMILES): Nc1ccn([C@H]2C[C@H](O)[C@@H](CO)O2)c(=O)n1 [DOXECITINE]
- pKd [1]: 5.96
- Ratio [5]: 65 µM⁻¹ min⁻¹

Structure (SMILES): CCOC(=O)[C@H](C)NP(=O)(OC[C@@H]1O[C@H](n2cnc3c(N)nc(N)nc32)C[C@H]1N=[N+]=[N-])Oc1ccccc1 (stereo not given in full)
- pEC50 [2, 17]: 4.80
- EC90 [2, 17]: > 100 µM
- pEC50 (Hepatitis B virus; [18]): < 4.00
- pIC50 (PBMC [3]): < 4.00
- pIC50 (CCRF-CEM): < 4.00
- pIC50 (Vero): < 4.00
- Activity [4]: Non-toxic

Structure (SMILES): Nc1ncnc2c1ncn2[C@H]1C[C@H](O)[C@@H](COP(=O)(O)OP(=O)(O)OP(=O)(O)O)O1
- Ratio [5]: 455 µM⁻¹ min⁻¹

Structure (SMILES): Cc1cn([C@H]2C[C@H](N=[N+]=[N-])[C@@H](CO)O2)c(=O)[nH]c1=O (stereo in doubt; 27) [ZIDOVUDINE]
- pEC50 [2]: < 4.00
- EC90 [2]: > 100 µM
- pEC50 (Hepatitis B virus): < 4.00
- Activity [4]: Non-toxic

Structure (SMILES): [N-]=[N+]=N[C@@H]1C[C@@H](n2cnc3c(O)nc(N)nc32)O[C@H]1COP(=O)(O)OP(=O)(O)OP(=O)(O)O
- pKd [1]: 6.64

Structure (SMILES): Nc1ccn([C@@H]2CS[C@H](CO)O2)c(=O)n1 [LAMIVUDINE]
- pEC50 (Hepatitis B virus; [18]): 7.22
- pIC50 (PBMC [3]): < 4.00
- pIC50 (CCRF-CEM): < 4.00
- pIC50 (Vero): < 4.00
- Activity [4]: Non-toxic

Structure (SMILES): CCOC(=O)[C@H](C)NP(=O)(OC[C@@H]1O[C@H](n2cnc3c(N)ncnc32)C[C@H]1N=[N+]=[N-])Oc1ccccc1 (stereo not given in full)
- pEC50 [2, 17]: 5.85
- EC90 [2, 17]: 15.6 µM
- pEC50 (Hepatitis B virus; [18]): < 4.00
- pIC50 (PBMC [3]): < 4.00
- pIC50 (CCRF-CEM): < 4.00
- pIC50 (Vero): < 4.00
- Activity [4]: Non-toxic
- Activity (PBMC [7]): 7500 fmol
- Activity (PBMC [8]): 4200 fmol
- Activity (PBMC [9]): 1200 fmol
- Activity (PBMC [10]): 7400 fmol

Structure (SMILES): [N-]=[N+]=N[C@@H]1C[C@@H](n2cnc3c(N)nc(N)nc32)O[C@H]1COP(=O)(O)OP(=O)(O)OP(=O)(O)O
- pKd [1]: 5.64
- Ratio [5]: 0.062 µM⁻¹ min⁻¹
- Selectivity ratio [6]: 7340

Structure (SMILES): Cc1cn([C@H]2C[C@H](N=[N+]=[N-])[C@@H](CO)O2)c(=O)[nH]c1=O (stereo in doubt) [ZIDOVUDINE]
- pEC50 (Hepatitis B virus): < 5.00

Structure (SMILES): CCOC(=O)[C@H](C)NP(=O)(OC[C@@H]1O[C@H](n2cnc3c(Cl)nc(N)nc32)C[C@H]1N=[N+]=[N-])Oc1ccccc1 (stereo not given in full)
- pEC50 [2, 17]: 4.78
- EC90 [2, 17]: 55.9 µM
- pEC50 (Hepatitis B virus; [18]): < 4.00
- pIC50 (PBMC [3]): 4.15
- pIC50 (CCRF-CEM): 4.64
- pIC50 (Vero): < 4.00
- Activity (PBMC [11]): 12 fmol
- Activity [4]: Non-toxic
- Activity (PBMC [12]): 49 fmol
- Activity (PBMC [13]): 430 fmol
- Activity (PBMC [14]): 190 fmol
- Activity (PBMC [15]): 10 fmol

Structure (SMILES): Nc1ccn([C@@H]2CS[C@H](COP(=O)(O)OP(=O)(O)OP(=O)(O)O)O2)c(=O)n1 [LAMIVUDINE TRIPHOSPHATE]
- pKd [1]: 6.89
- Ratio [5]: 5.46 µM⁻¹ min⁻¹
- Selectivity ratio [16]: 11.9

Structure (SMILES): CCOC(=O)[C@H](C)NP(=O)(OC[C@@H]1O[C@H](n2cnc3c(O)nc(N)nc32)C[C@H]1N=[N+]=[N-])Oc1ccccc1 (stereo not given in full)
- pEC50 [2, 17]: < 4.00
- EC90 [2, 17]: > 100 µM
- pEC50 (Hepatitis B virus; [18]): < 4.00
- pIC50 (PBMC [3]): < 4.00
- pIC50 (CCRF-CEM): < 4.00
- pIC50 (Vero): < 4.00
- Activity [4]: Non-toxic

Structure (SMILES): CCOC(=O)[C@H](C)NP(=O)(OC[C@@H]1O[C@H](n2cc(C)c(=O)[nH]c2=O)C[C@H]1N=[N+]=[N-])Oc1ccccc1 (stereo not given in full)
- pEC50 [2, 17]: < 4.00
- EC90 [2, 17]: > 100 µM
- pEC50 (Hepatitis B virus; [18]): < 4.00
- pIC50 (PBMC [3]): < 4.00
- pIC50 (CCRF-CEM): < 4.00
- pIC50 (Vero): < 4.00
- Activity [4]: Non-toxic
